# Source: ChEMBL document CHEMBL4706564 (Eur J Med Chem, 2020)
# How the values were obtained:
# cells [1] = assay type: cell-based, Ebolavirus, HEK293T; conditions: Orthoebolavirus, Mayinga, HEK-293T
# cells [2] = assay type: cell-based, HEK293T; conditions: Vesicular stomatitis virus, HEK-293T
# in vitro = conditions: human, HEK293T cells
# [3] = Cytotoxicity against human HEK293T cells incubated for 48 hrs by MTT assay; assay type: cell-based, HEK-293T; conditions: HEK293T cells
# Procedure, shortened: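 HEK293T cells at 10⁵ cells/ml were added to two-fold compound dilutions in 10% DMEM and incubated 48 h at 37 °C, 5% CO2. MTT (5 mg/ml stock in PBS, 1/10 volume) was added for 2 h, and formazan was dissolved in DMSO before reading optical density. Each concentration was run in triplicate. CC50 was the concentration giving 50% cell death, or halving OD versus control.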
SMILES,IC50 (cells [1]),IC50 (cells [2]),selectivity ratio (in vitro),CC50 at 48 h [3]
CC1(C)[C@H]2CC[C@]1(C)[C@H](OC(=O)CN1CCOCC1)C2,24.9 µM,291 µM,13,327 µM
CN1CCN(CC(=O)O[C@@H]2C[C@@H]3CC[C@@]2(C)C3(C)C)CC1,6.8 µM,485 µM,46,312 µM
CC1CCN(CC(=O)O[C@@H]2C[C@@H]3CC[C@@]2(C)C3(C)C)CC1,8.5 µM,35 µM,8,71.6 µM
CCN1CCN(CC(=O)O[C@@H]2C[C@@H]3CC[C@@]2(C)C3(C)C)CC1,1.6 µM,264 µM,80,130 µM
CC1(C)[C@H]2CC[C@]1(C)[C@H](OC(=O)CN1CCCCC1)C2,15.7 µM,122 µM,9,141 µM
CCOC(=O)N1CCN(CCC(=O)O[C@@H]2C[C@@H]3CC[C@@]2(C)C3(C)C)CC1,28.3 µM,,4,110 µM
CC1CCN(CC(=O)N[C@@H]2C[C@H]3CC[C@]2(C)C3(C)C)CC1,27 µM,78 µM,,78 µM
CN(C)CCCC(=O)O[C@@H]1C[C@@H]2CC[C@@]1(C)C2(C)C,1.5 µM,,67,101 µM
CC1CCN(CC(=O)O[C@@H]2C[C@H]3CC[C@]2(C)C3(C)C)CC1,3.1 µM,,11,34.1 µM
CC1CCN(CCCC(=O)O[C@@H]2C[C@@H]3CC[C@@]2(C)C3(C)C)CC1,9.3 µM,276 µM,,171 µM
CC1(C)[C@H]2CC[C@]1(C)[C@H](OC(=O)CN1CCCCCC1)C2,1 µM,,70,71.6 µM
CC1(C)[C@@H]2CC[C@@]1(C)[C@H](OC(=O)CN1CCCCC1)C2,2.9 µM,,28,80.5 µM
CC1(C)[C@H]2CC[C@]1(C)[C@H](OC(=O)CCCN1CCCCCC1)C2,0.2 µM,,250,62.2 µM
CC1CCN(CCCCC(=O)O[C@@H]2C[C@@H]3CC[C@@]2(C)C3(C)C)CC1,0.2 µM,83.5 µM,408,73 µM
CN1CCN(CCCC(=O)O[C@@H]2C[C@@H]3CC[C@@]2(C)C3(C)C)CC1,0.6 µM,97.3 µM,,99.2 µM
CC1(C)[C@H]2CC[C@]1(C)[C@H](OC(=O)CCCCN1CCCCC1)C2,0.6 µM,105 µM,162,101 µM
CC1(C)[C@H]2CC[C@]1(C)[C@H](OC(=O)CCCN1CCCCC1)C2,0.3 µM,50.1 µM,230,74.8 µM
CC1(C)[C@H]2CC[C@]1(C)[C@H](OC(=O)CCCN1CCOCC1)C2,6.5 µM,288 µM,33,210 µM
CN(C)CCC(=O)O[C@@H]1C[C@@H]2CC[C@@]1(C)C2(C)C,30 µM,,17,505 µM
CC1(C)[C@H]2CC[C@]1(C)[C@@H](OC(=O)CN1CCCCC1)C2,3.6 µM,,25,89.5 µM
CCN1CCN(CCCC(=O)O[C@@H]2C[C@@H]3CC[C@@]2(C)C3(C)C)CC1,0.1 µM,165 µM,880,131 µM
CC1(C)[C@@H]2CC[C@@]1(C)[C@H](NC(=O)CCN1CCOCC1)C2,22.1 µM,312 µM,,312 µM
CC1CCN(CC(=O)O[C@H]2C[C@@H]3CC[C@@]2(C)C3(C)C)CC1,4.4 µM,,8,34.1 µM
CN[C@H]1CC[C@@H](c2ccc(Cl)c(Cl)c2)c2ccccc21 [SERTRALINE],,,,408 µM
